# Results published in PubChem BioAssay.
# The source made the active and inactive calls.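 How the source made its calls, unless noted: active means fluorescence slope higher than the sample average by over 3 SD (cut at about -0.22 in these data, passing the limit was not always enough); inactive means the rest.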
# How the values were obtained:
# [1] = inhibitors of TNFa-induced NFkB p65 translocation, primary screen, imaging, HUVEC, MLSMR starter and 10KST1 sets (AID 438;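 active means inhibition above 20% together with a positive visual image hit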;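 further: compound added about 3h40 before a 20 min TNFalpha stimulation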;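 on inhibition: signal is the nuclear over cytoplasmic p65 intensity ratio per well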); settings: HUVEC TNFa-induced p65 nuclear translocation; cell count: measured here: nuclei count (cytotoxicity indicator), at 2.08 µM; inhibition: at 2 µM, stronger effect = higher value, 0% TNFa-plus-vehicle, 100% no-TNFa wells
# [2] = inhibitors of mutant huntingtin aggregation, primary screen, imaging, exon1htt(103Q)mCFP cells, high-content imaging (AID 483;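 active means visual image review flags a hit and inhibition of aggregation exceeds 20%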;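 further: compound exposure lasted 3 days before fixation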;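 on nuclei count: percent of the per-plate median nuclei count of sample wells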); settings: exon1htt(103Q)mCFP cell line, aggregate imaging, at 2 µM; inhibition of aggregation: stronger effect = higher value; nuclei count: measured here: cell count, toxicity
# [3] = inhibitors of E-selectin induction by TNFa, primary screen, imaging, HUVEC, immunofluorescence, MLSMR starter and 10KST1 sets (AID 487;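 active means visually confirmed hit in the image check and inhibition above 20%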;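 on inhibition: signal is fraction of cell area covered by stained E-selectin grains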;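 on nuclei count: 100% = median nuclei count of all wells on the same plate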); settings: HUVEC TNFalpha-induced E-selectin immunofluorescence imaging, at 2 µM; inhibition: stronger effect = higher value; nuclei count: measured here: cell number, toxicity
# [4] = target: Voltage-gated potassium channel subunit beta-2 (Rattus norvegicus) (UniProt P62483); test: KvBeta enzyme negative modulators, primary screen, biochemical, NADPH fluorescence (AID 622); settings: recombinant KvBeta, 4-cyanobenzaldehyde reduction, at 10 µM, stronger effect = higher value;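 further: slope of raw intensity against log time taken from 70 to 1610 s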
# [5] = target: Voltage-gated potassium channel subunit beta-2 (Rattus norvegicus) (UniProt P62483); test: KvBeta positive modulators, primary screen, biochemical, NADPH fluorescence (AID 623;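 active means NADPH fluorescence slope more negative than the mean of all samples by about 3 SD, 99.7% confidence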;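 further: fluorescence intensity change per second fitted from 20 to 320 s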); settings: Recombinant KvBeta, NADPH fluorescence decrease slope, 10 min; at 10 µM; stronger effect = lower value
# [6] = target: Muscarinic acetylcholine receptor M4 (Homo sapiens) (UniProt P08173); test: compounds altering M4/GIRK thallium flux, either direction, primary screen, M4 allosteric agonist project, cell-based, HEK293 M4/GIRK, BTC-AM (AID 625;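 active means fluorescence slope after compound addition differing from the mean of all tested samples at 99.7% confidence, mostly higher but some lower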;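 further: thallium influx through GIRK channels coupled to M4 in HEK293 cells with BTC-AM dye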); settings: at 10 µM, actives lie on both sides
# How it was run: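 assay system = HEK293 cells with M4 receptor and GIRK channels | medium = pH 7.3 thallium assay buffer | doses = 10 µM final, single point | timing = cells overnight at 37 °C, BTC-AM loading 1 h, reads 2 min total | signal = BTC-AM fluorescence, 1 Hz kinetic reads | read-out = post-addition slope, 15–24 s, of baseline-normalized fluorescence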
# [7] = inhibitors of Sendai virus-induced IRF3 signaling, primary screen, TLR/RLR signaling modifier project, cell-based, Sendai virus stimulus, luciferase, 10K MLSCN set (AID 602276;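 active means inhibition at or above 50% at 10 µM; inactive means inhibition below 50%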;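 further: firefly luciferase from ISG56 promoter only with Renilla not read in this screen; 0% = Sendai virus plus DMSO and 100% = medium plus DMSO without virus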); settings: HEK293 RL24 IRF3 luciferase reporter, at 10 µM, stronger effect = higher value
# [8] = inhibitors of poly I:C-induced TLR3 signaling, primary screen, cell-based, poly I:C stimulus, luciferase, 10K MLSCN set (AID 602277;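 active means inhibition of the reporter signal at or above 50%; inactive means inhibition below 50%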); settings: HEK293-TLR3 RL24 IRF3 luciferase reporter, at 10 µM, stronger effect = higher value
# Sequence of Muscarinic acetylcholine receptor M4 (Homo sapiens) (P08173 whole entry, looked up): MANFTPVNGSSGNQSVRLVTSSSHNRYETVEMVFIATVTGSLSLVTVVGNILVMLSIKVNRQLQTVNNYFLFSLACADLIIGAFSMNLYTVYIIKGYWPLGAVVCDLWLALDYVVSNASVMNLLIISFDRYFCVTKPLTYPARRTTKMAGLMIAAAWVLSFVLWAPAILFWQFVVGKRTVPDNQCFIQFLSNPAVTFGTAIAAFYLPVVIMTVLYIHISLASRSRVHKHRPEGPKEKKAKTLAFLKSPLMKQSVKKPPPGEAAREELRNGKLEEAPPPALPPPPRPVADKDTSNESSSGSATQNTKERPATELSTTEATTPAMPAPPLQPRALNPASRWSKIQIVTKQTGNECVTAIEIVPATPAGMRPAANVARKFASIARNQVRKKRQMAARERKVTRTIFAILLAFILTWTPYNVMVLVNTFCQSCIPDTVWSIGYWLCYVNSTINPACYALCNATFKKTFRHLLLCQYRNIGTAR
# Sequence of Voltage-gated potassium channel subunit beta-2 (Rattus norvegicus) (P62483 whole entry, looked up): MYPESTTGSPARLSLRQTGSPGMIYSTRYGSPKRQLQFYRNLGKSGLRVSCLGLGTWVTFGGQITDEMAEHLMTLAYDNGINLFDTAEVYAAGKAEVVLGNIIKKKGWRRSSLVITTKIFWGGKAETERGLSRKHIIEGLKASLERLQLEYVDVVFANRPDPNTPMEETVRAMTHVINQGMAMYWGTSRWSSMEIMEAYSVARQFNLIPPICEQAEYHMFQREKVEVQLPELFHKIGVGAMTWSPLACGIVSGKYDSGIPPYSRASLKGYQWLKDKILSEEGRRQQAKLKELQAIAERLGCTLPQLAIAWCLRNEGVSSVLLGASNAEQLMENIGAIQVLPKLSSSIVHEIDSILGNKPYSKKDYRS
SMILES,cell count [1],inhibition [1],inhibition of aggregation [2],nuclei count [2],inhibition [3],nuclei count [3],fluorescence slope [4],NADPH fluorescence slope [5],fluorescence slope [6],inhibition [7],inhibition [8]
CCCCc1ccc(NC(=O)N[C@H](C(=O)O)C(C)CC)cc1 (stereo partly specified),610,-13.3% (inactive),-22.8% (inactive),109%,-22.1% (inactive),118%,-0.446 (inactive),-3.7e-05 (inactive),0.00522 (inactive),4.79% (inactive),14.4% (inactive)
CCOC(=O)NC(c1ccccc1)C1CCCCC1=O (stereo unspecified),486,-3.4% (inactive),-0.1% (inactive),103%,-25.5% (inactive),105%,-0.565 (inactive),1e-05 (inactive),0.00674 (inactive),14.4% (inactive),18.4% (inactive)
O=C(CCN1CCN(c2ccc(F)cc2)CC1)Nc1ccccc1F,315,-2.1% (inactive),34.9% (active),84.8%,19.6% (inactive),87.8%,-0.446 (inactive),0.000136 (inactive),0.00622 (inactive),16.9% (inactive),24.9% (inactive)
Cn1c(Cc2cccs2)nnc1SCC(=O)N1CCc2ccccc21,369,-1.8% (inactive),14.1% (inactive),93.4%,-67.8% (inactive),93.3%,-0.479 (inactive),-6.1e-05 (inactive),0.00472 (inactive),8.51% (inactive),16.5% (inactive)
COc1ccc(Cc2nnc3n2N=C(c2cc4ccccc4o2)CS3)cc1OC,378,-16.3% (inactive),40.2% (active),43.3%,38.3% (inactive),51.6%,-0.346 (inactive),-7.6e-05 (inactive),0.00468 (inactive),11.3% (inactive),26% (inactive)
O=C(CCn1c(=O)oc2ccccc21)NCCN1CCc2ccccc2C1,375,7.2% (inactive),5.1% (inactive),93.1%,-315% (inactive),108%,-0.451 (inactive),-2.5e-05 (inactive),0.00577 (inactive),15.7% (inactive),29.6% (inactive)
COc1ccc(-c2noc(CN3C(=O)c4ccccc4C3=O)n2)cc1,551,8.9% (inactive),4.4% (inactive),90.5%,-19.9% (inactive),108%,-0.551 (inactive),-4.8e-05 (inactive),0.00296 (inactive),0.341% (inactive),-2.38% (inactive)
CCn1cc(/C=C(/C#N)S(=O)(=O)c2ccccc2)cn1,593,-10.9% (inactive),7% (inactive),75%,-61.5% (inactive),99.9%,-0.488 (inactive),-9.1e-05 (inactive),0.00519 (inactive),-4.56% (inactive),-9.84% (inactive)
Cc1ccc(C(=O)CSc2nnc(-c3cccnc3)n2N)cc1,614,-20.3% (inactive),-15.4% (inactive),89.2%,5.4% (inactive),95.7%,-0.534 (inactive),-5.6e-05 (inactive),0.00446 (inactive),-0.185% (inactive),51.1% (active)
O=c1[nH]c2c(s1)C(c1ccco1)C1C3CCC(C3)C1S2 (stereo unspecified),220,9.2% (inactive),12.3% (inactive),89.5%,-32.2% (inactive),108%,-0.574 (inactive),-4.2e-05 (inactive),0.00506 (inactive),12.1% (inactive),26.3% (inactive)
O=C(Nc1ccc(Cl)cc1)C1CC=CCC1C(=O)OCC(F)(F)C(F)F (stereo unspecified),628,8.2% (inactive),31.1% (inactive),88%,-17.6% (inactive),96.7%,-0.319 (inactive),-7e-05 (inactive),0.00812 (inactive),11.2% (inactive),3.19% (inactive)
CCOC(=O)CCCn1nc(C)n2c(cc3sccc32)c1=O,563,-3.2% (inactive),-1.6% (inactive),119%,-28.3% (inactive),119%,-0.406 (inactive),8.7e-05 (inactive),0.00716 (inactive),-11.6% (inactive),-28.8% (inactive)
Cc1n[nH]c(C)c1S(=O)(=O)N1CCN(c2ccccn2)CC1,407,-8.5% (inactive),12.4% (inactive),76%,-43.6% (inactive),108%,-0.485 (inactive),5e-05 (inactive),0.00681 (inactive),-0.889% (inactive),2.25% (inactive)
CCOc1ccc(OCc2ccc(C(=O)Nc3cccc(C)n3)o2)cc1,731,-4.2% (inactive),-3.4% (inactive),114%,-43.1% (inactive),117%,-0.557 (inactive),-6.3e-05 (inactive),0.00558 (inactive),-27% (inactive),-74% (inactive)
CN(Cc1cccs1)c1ncnc2sccc12,549,-11.6% (inactive),-28.3% (inactive),101%,-38.6% (inactive),147%,-0.456 (inactive),2.8e-05 (inactive),0.00479 (inactive),7.29% (inactive),-37.9% (inactive)
Cn1c(=O)n(C)c2cc(CNc3ccc(N4CCOCC4)c(C(=O)O)c3)ccc21,350,-0.2% (inactive),3% (inactive),107%,-9.8% (inactive),110%,-0.423 (inactive),0.00012 (inactive),0.00799 (inactive),13.1% (inactive),5.3% (inactive)
COC(=O)CCN1CCC(C(N)=O)CC1,336,-6.3% (inactive),-4.2% (inactive),107%,-132% (inactive),129%,-0.437 (inactive),6.8e-05 (inactive),0.00663 (inactive),1.78% (inactive),6.83% (inactive)
Cc1ccc(S(=O)(=O)NCCNC(=O)c2ccccc2)cc1,212,-4.9% (inactive),10.3% (inactive),97.8%,-38.2% (inactive),93.6%,-0.282 (inactive),-4.2e-05 (inactive),0.00552 (inactive),13.4% (inactive),10.4% (inactive)
Brc1ccc2[nH]ncc2c1,364,4.4% (inactive),8.2% (inactive),91.4%,13.4% (inactive),77%,-0.477 (inactive),-3.1e-06 (inactive),0.00572 (inactive),15.5% (inactive),22.5% (inactive)
Cc1ccc(Cn2c(C)nc3c(c2=O)c2nc4ccccc4nc2n3Cc2ccco2)cc1,623,-5.4% (inactive),-11% (inactive),111%,-33.1% (inactive),91.7%,-0.557 (inactive),-5.9e-05 (inactive),0.00181 (inactive),16.5% (inactive),28.3% (inactive)
O=C(Cn1cnc2c(oc3ccccc32)c1=O)N1CCN(c2ccccc2)CC1,648,10.8% (inactive),34.2% (inactive),95%,-78% (inactive),84.4%,-0.493 (inactive),1.3e-05 (inactive),0.00654 (inactive),10.1% (inactive),17.4% (inactive)
COC(=O)c1sccc1NC(=O)c1ccncc1,467,5.7% (inactive),7.5% (inactive),103%,-36.5% (inactive),122%,-0.49 (inactive),-3.8e-05 (inactive),0.00518 (inactive),12% (inactive),-9.7% (inactive)
COCCNC(=O)Cn1nc(C(F)(F)F)c(Br)c1C,376,1.1% (inactive),19.5% (inactive),65.4%,0.5% (inactive),92%,-0.548 (inactive),-4.9e-05 (inactive),0.00551 (inactive),3.89% (inactive),20.6% (inactive)
O=C1CNCc2[nH]c3ccccc3c2N1c1ccccc1,377,3.9% (inactive),9.4% (inactive),104%,-124% (inactive),118%,-0.509 (inactive),-3.5e-05 (inactive),0.00541 (inactive),17.2% (inactive),17.9% (inactive)
COCCn1c(NCc2ccc(C)cc2)nc2c1c(=O)[nH]c(=O)n2C,848,6.8% (inactive),29.4% (inactive),91.9%,9.9% (inactive),110%,-0.543 (inactive),-2.1e-05 (inactive),0.00577 (inactive),7.9% (inactive),13.3% (inactive)
CCC(=O)/C=C1\Sc2ccc(OC)cc2N1CCO,626,2.4% (inactive),-1.7% (inactive),93.6%,-28.2% (inactive),85.1%,-0.577 (inactive),-3.8e-05 (inactive),0.0067 (inactive),21.2% (inactive),9.17% (inactive)
